Rows were chosen to be rich in hits. Some 7.9% of all compounds tested hit in one or more screens of this group.
HEK293 NFkB inh: lowers PMA/ionomycin-induced NF-kB signal in HEK293 cells; HEK-293 NF-kB luciferase reporter, luminescence; inhibition, % at 3 µM; 62,000 tested, 0.21% active;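 active = inhibition above the mean of all tested compounds plus 3 SD, cut at about 40% in these data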
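Timing: 1 h pretreatment, 16 h stimulation, 37 °C; system: HEK-293 cells with stable firefly luciferase reporter driven by four HIV NF-kB elements; doses: 3 µM once, 0.30% DMSO; measured by: luciferase luminescence; control set: DMSO and 10 µM reference inhibitor; repeats: single test; reagent: PMA plus ionomycin mix as NF-kB-activating stimulus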
JNK3 inh: blocks human JNK3 kinase activity | inhibition, % at 8 µM | AID 746 | purified JNK3 kinase activity, HTS | 60,000 tested, 0.61% active; in the data active = inhibition above about 17%
D1 mod: allosterically modulates the human D1 dopamine receptor; P21728; HEK293 D1, CRE-luciferase, dopamine EC30 potentiation; actives deviate in either direction; B-score at 10 µM; 58,000 tested, 5.9% active; AID 641;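 active = luminescence count or its row- and column-corrected plate score outside the 99.7% band of the plate's sample wells, on either side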
SF-1 act: SF-1 (human) activation. activation, % at 10 µM. 65,000 tested, 1.9% active. CHO-K1 Gal4-SF-1 LBD luciferase reporter; % increase over DMSO SF-1-specific signal. AID 522. Q13285;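 active = activation above the mean activation of all tested compounds plus 3 SD, cut at about 50% in these data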
Target sequence (Q13285 whole entry, looked up, the tested form may be a part): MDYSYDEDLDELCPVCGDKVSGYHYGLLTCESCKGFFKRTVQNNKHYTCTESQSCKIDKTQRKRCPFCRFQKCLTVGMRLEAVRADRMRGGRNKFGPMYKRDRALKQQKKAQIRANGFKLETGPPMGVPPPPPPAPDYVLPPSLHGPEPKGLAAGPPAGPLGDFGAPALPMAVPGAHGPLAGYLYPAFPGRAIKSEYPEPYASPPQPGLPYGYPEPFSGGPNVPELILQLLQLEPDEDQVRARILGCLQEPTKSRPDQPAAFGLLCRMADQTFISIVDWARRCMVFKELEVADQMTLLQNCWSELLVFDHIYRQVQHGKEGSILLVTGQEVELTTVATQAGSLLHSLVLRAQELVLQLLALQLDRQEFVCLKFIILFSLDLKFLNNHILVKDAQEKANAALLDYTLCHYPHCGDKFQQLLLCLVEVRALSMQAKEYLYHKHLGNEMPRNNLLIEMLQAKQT
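Test system: CHO-K1 cells co-transfected with Gal4 DBD–human SF-1 LBD, 5xGal4 luciferase reporter. Quantity: 4,000 cells per well. Compound: 10 µM only. Incubation: compound added 1 h post-seeding, 20 h exposure at 37 °C, 5% CO2. Detection: SteadyLite luciferase luminescence. Replication: one test per compound.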
RORA act: RORA (human) activation; CHO-K1 Gal4-RORA LBD luciferase reporter, luminescence; percent increase over mock-subtracted basal signal; activation, % at 10 µM; 65,000 tested, 1.5% active; AID 560;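 active = activation above the mean of all tested compounds plus 3 SD, cut at about 49% in these data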
Numbers stand for hits; - = inactive; . = no result given; ! = not active in a repeat.

SMILES | HEK293 NFkB inh | JNK3 inh | D1 mod | SF-1 act | RORA act
CCCC(=O)Nc1ccc(NC(=O)c2cccc(OC)c2)nc1 | - | - | - | 60.4 | -
Cn1c(CCCNC(=O)c2ccccc2)nc2ccccc21 | - | . | -3.47 | - | -
Fc1cnc(N2CCOCC2)nc1N1CCc2ccccc21 | - | - | - | 55 | -
CC(=O)Oc1c(S(=O)(=O)c2ccc(C)cc2)c(C)nn1-c1ccccc1 | - | - | - | - | -
Cc1ccccc1-c1nnc(-c2ccccc2)o1 | - | - | - | - | -
c1ccc(-c2nnc(-c3ccco3)o2)cc1 | - | - | - | 51 | -
COc1ccc(OCc2cccc(C(=O)O)c2)cc1 | 94.2 | - | -10.7 | - | -
CCN(CC)S(=O)(=O)c1cccc(C(=O)Nc2nc3cc4c(cc3s2)OCCO4)c1 | - | - | . | - | -
Cc1nc2c(-c3ccc(F)cc3)c(C)nn2c(C)c1CCC(=O)NC(C)CCc1ccco1 (stereo not given) | - | - | -3.3 | - | -
CC(=C1C(=O)c2ccccc2C1=O)N1CCC(C(N)=O)(N2CCCCC2)CC1 | - | - | - | - | -
CCOC(=O)CC(=O)CSc1ccc2nnc(-c3ccccc3)n2n1 | - | - | - | - | -
CC(NC(=O)Cc1cccs1)C(c1cccs1)N1CCN(c2ccccc2F)CC1 (stereo not given) | - | - | - | - | -
Cc1cccn2c(=O)c3cc(C(=O)N4CCc5ccccc5C4)n(C)c3nc12 | - | - | - | - | -
CCOc1ccccc1NC(=O)c1nc[nH]c1C(=O)Nc1ccccc1OCC | - | - | - | - | -
O=C(Nc1nc2ccccc2n1CCN1CCCC1)C1CCCCC1 | - | - | - | - | -
CCCN1C(=O)/C(=C2\SC(N3CCCCC3)=NC2=O)c2ccccc21 | - | - | - | 81 | 65
Cc1ccc(-c2nnc(-c3ccc(Br)cc3)o2)o1 | - | - | - | 75 | -
COc1ccc(C(=O)Nc2cccc(C)c2)cc1 | - | - | -3.5 | - | -
CCOc1ccccc1COC(=O)c1cccc(-n2cnnn2)c1 | - | - | 10 | - | -
COc1ccc(C2C(C(N)=O)=C(C)Nc3nc(-c4ccccc4OC)nn32)cc1OC (stereo not given) | - | - | - | - | -
CCCc1cc(C(=O)NC2CCCC2)no1 | - | - | - | - | 61
Cc1cc2c(C)nc(-c3ccccc3)nc2o1 | - | - | . | 58 | 60
COC(=O)C1CCN(S(=O)(=O)Cc2ccccc2)CC1 | - | - | - | - | -
Cc1cccc(-c2nnc(-c3ccccc3)o2)c1 | - | - | - | 60 | -
COc1cccc(CC(NC(C)=O)C(=O)NC2CCN(c3nc(C)cc(C)c3C#N)CC2)c1OC (stereo not given) | - | - | . | - | -
SMILES | HEK293 NFkB inh | JNK3 inh | D1 mod | SF-1 act | RORA act
CCN(CCO)C(=O)C12CCC(C)(C(=O)C1)C2(C)C (stereo not given) | - | - | - | - | -
O=C(Nc1cccc(C(F)(F)F)c1)C1CCCN1S(=O)(=O)c1cccc2cccnc12 (stereo not given) | - | - | - | - | -
COc1cccc(C(=O)/C=C/Nc2cc(C)ccc2O)c1 | - | - | - | 56 | -
O=C(Cn1cc2c(n1)CCCC2)Nc1cc(-c2cccc(Cl)c2)no1 | - | - | - | - | -
COc1ccccc1C1CC(c2ccccc2)Nc2ncnn21 (stereo not given) | - | - | - | - | -
CCn1c(SCC(=O)Nc2cc(C)on2)nc2sc(C)c(C)c2c1=O | - | - | 6.87 | - | -
O=c1c2c3c(sc2n2cnnc2n1-c1ccccc1)N(Cc1ccccc1)CCC3 | - | - | -5.1 | - | -
Cc1cccc(-n2ncc3c(NCCCO)ncnc32)c1 | - | - | - | 67 | 83
O=C(c1cc(-c2cccs2)on1)N1CCOCC1 | - | - | - | - | 51
CC1CCN(S(=O)(=O)N2CCC(C(=O)NCc3cccs3)CC2)CC1 | - | - | - | - | -
CC(C)c1cc(C(=O)NC2CCCCC2)no1 | - | - | - | 54 | -
COc1cccc(N2C(=O)C(CC(=O)Nc3ccccc3)N(C3CCCCC3)C2=O)c1 (stereo not given) | - | . | -7.4 | - | -
O=C1c2ccccc2C(=O)C1c1nccc2ccccc12 | - | - | -6.8 | - | -
Clc1cccc2sc(N3CCN(c4ccccc4)CC3)nc12 | - | - | - | - | -
Cc1nc2c(-c3ccccc3)c(C)nn2c(C)c1CCC(=O)NCc1ccco1 | - | - | -5.2 | - | -
Oc1cccc2ccc(Nc3ccccn3)nc12 | - | - | -4.1 | - | -
COc1cc(CC(NC(C)=O)C(=O)NC2CCN(c3nc(C)cc(C)c3C#N)CC2)cc(OC)c1 (stereo not given) | 56 | - | - | - | -

Compound activity deposited in PubChem by several laboratories.
